Arr AP2 block: inhibitors of beta-arrestin/AP2 binding, primary screen, biochemical, GPCR trafficking, flow cytometry | beta-arrestin 1 C-terminal peptide binding to AP2 beta2-adaptin appendage (human) | FITC-arrestin peptide / GST-AP2 beads; AP2 beta2 appendage carries R879A mutation | inhibition, % at 10 µM | 340,000 compounds, 0.31% hits;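 active = inhibition above a set limit, near 3 SD of compounds lacking own fluorescence, cut at about 54% in these data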
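test system = AP2 appendage R879A on GSH beads | buffer or medium = PBS plus Tween 20 (0.05%) and BSA (0.1%) | incubation = 12 min plus 1 h, RT | detection = bead flow cytometry, FITC channel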
ATG4B inh: ATG4B protease inhibitors, primary screen, biochemical, fluorescence, uHTS. 340,000 compounds, 0.51% hits. inhibition, % at 8.33 µM. ATG4B cleavage of LC3-PLA2, NBD-HPC fluorescence, 1 h. Cysteine protease ATG4B (Homo sapiens), Q9Y4P1; in the data active = inhibition above about 40%
Granule exo inh: LAMP-1 surface exposure blockers, TALL-104 cells – cell-based, flow cytometry, MLPCN library, primary screen | inhibition, % at 10 µM | 360,000 compounds, 0.66% hits | TALL-104 LAMP-1 surface exposure; cells stimulated with thapsigargin and PMA;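 active = inhibition above about 55%, limit read from the data; inconclusive = no clear call, values can overlap the other calls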
ABCB6 inh MLPCN: ABCB6 transporter inhibitors, primary screen, K562-ABCB6 cells, flow cytometry, MLPCN library | fluorescence ratio to DMSO, % at 10 µM | AID 602162, 2011 | ATP-binding cassette sub-family B member 6 (Homo sapiens), Q9NP58 | K562-ABCB6 porphyrin accumulation, 1 h; stronger effect = lower value | 360,000 compounds, 0.19% hits;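 active = fluorescence ratio to DMSO below 75%, the collection mean minus 3 SD; inconclusive = too few cells collected in the well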;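 note: signal is porphyrin accumulated inside mitochondria; lower ratio means ABCB6 inhibition with less porphyrin fluorescence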
Target sequence (Q9NP58 whole entry, looked up): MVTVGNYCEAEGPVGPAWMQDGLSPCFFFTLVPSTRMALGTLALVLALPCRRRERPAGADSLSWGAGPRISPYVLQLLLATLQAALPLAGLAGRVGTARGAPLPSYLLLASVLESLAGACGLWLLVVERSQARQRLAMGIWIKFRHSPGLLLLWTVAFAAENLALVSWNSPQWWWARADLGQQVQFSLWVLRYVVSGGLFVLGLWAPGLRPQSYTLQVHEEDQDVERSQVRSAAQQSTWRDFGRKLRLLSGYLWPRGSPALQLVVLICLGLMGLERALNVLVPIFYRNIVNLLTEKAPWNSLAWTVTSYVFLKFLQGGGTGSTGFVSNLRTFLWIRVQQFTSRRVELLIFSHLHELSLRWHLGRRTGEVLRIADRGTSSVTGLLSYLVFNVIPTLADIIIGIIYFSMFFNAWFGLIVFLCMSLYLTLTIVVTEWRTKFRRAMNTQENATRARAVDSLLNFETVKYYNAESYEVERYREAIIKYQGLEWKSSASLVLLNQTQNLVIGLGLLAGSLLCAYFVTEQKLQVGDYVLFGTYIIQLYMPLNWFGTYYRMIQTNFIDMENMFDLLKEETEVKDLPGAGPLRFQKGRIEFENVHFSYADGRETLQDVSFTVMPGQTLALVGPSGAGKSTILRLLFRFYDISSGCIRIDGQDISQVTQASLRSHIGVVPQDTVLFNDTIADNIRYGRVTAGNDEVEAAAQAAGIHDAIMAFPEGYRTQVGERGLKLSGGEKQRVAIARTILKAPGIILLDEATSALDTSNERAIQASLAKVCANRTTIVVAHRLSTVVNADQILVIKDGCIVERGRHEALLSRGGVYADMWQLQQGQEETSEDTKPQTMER
CendR NRP1 mod: modulators of CendR peptide binding to NRP-1, primary screen, biochemical, fluorescence polarization, uHTS. Neuropilin-1 (Homo sapiens), O14786. 360,000 compounds, 0.85% hits. FAM-RPARPAR peptide binding to NRP-1. inhibition, % at 25 µM;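 active = inhibition or corrected inhibition above about 18%, plus a signal ratio from 0.5 to 1.5, limit read from the data, passing the limit was not always enough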
Myeloid diff MLP: induction of myeloid progenitor differentiation, primary screen, cell-based, flow cytometry, MLPCN library; ER-HoxA9 myeloid progenitors, lysozyme-GFP differentiation; calls only at 10 µM; 360,000 compounds, 1% hits; AID 624256, 2012;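 active = normalized GFP-positive differentiation at or above the plate's own cutoff, the solvent-only control mean plus 3 SD; inconclusive = no clear call, values can overlap the other calls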;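 note: cells exposed to compound for four days before flow analysis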
Arr AP2 CP1: inhibitors of arrestin peptide binding to AP2, confirmation, biochemical, cherry pick 1, flow cytometry beads; inhibition, % at 10 µM; 1,300 compounds, 2% hits; GST-AP2 beads, FITC arrestin peptide binding; GST-fused beta2-adaptin appendage, R879A mutant; shares compounds with Arr AP2 block;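 active = inhibition above a set limit, roughly 3 SD of non-fluorescent compound noise, cut at about 38% in these data; inactive = inhibition at or below that limit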;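 note: loss of bead fluorescence from 50 nM FITC arrestin peptide bound to appendage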
GST-FITC bead: GST-fluorescein capture on glutathione beads, confirmation, artefact control for arrestin-AP2 inhibitor project, biochemical, cherry pick 1, flow cytometry. shares compounds with Arr AP2 block. 1,300 compounds, 2% hits. inhibition, % at 10 µM. GST-fluorescein binding to GSH beads, fluorescence, counter-screen. AID 588338, 2011;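 active = inhibition above 50%, about 3 SD of the inhibition seen with non-fluorescent compounds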;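 note: fluorescein maleimide labelled GST captured on 4 micron glutathione beads; higher means more loss of bead fluorescence from quenching or blocked binding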
Large screens that a line does not name were inactive (follow-up assays come after a bar, where shown). Most compounds without a hit are left out; they make up all but 3.3% or so of the library.

COc1cc(OC)cc(C(=O)N[C@H](C(=O)Nc2nc(-c3cc(OC)ccc3OC)cs2)C(C)C)c1	Arr AP2 block 58.3 | Arr AP2 CP1 inactive | GST-FITC bead inactive
O=C(N/C(=C/c1ccccc1Cl)C(=O)N1CCCC1)c1ccccc1	none
Cn1c(=O)n(C)c2cc(N3CCCC3)c(NC(=O)c3cccc(F)c3)cc21	none | Arr AP2 CP1 inactive | GST-FITC bead inactive
Cc1cccc2cc(/C=C3\N=C(c4ccccc4)OC3=O)c(N3CCOCC3)nc12	Arr AP2 block 67 | Arr AP2 CP1 inactive | GST-FITC bead inactive
CC(/C=N/Nc1nc2ccccc2[nH]1)=C\c1ccccc1	Arr AP2 block 107 | Arr AP2 CP1 inactive | GST-FITC bead inactive
CCn1c(=O)n(CC(=O)Nc2cccc(OC)c2)c(=O)c2ccccc21	none | Arr AP2 CP1 inactive | GST-FITC bead inactive
COc1ccc(NC(=S)N(CCCN2CCCC(C)C2)Cc2cccs2)cc1 (centres undefined)	Arr AP2 block 54 | Arr AP2 CP1 inactive | GST-FITC bead inactive
CCN1CCN(S(=O)(=O)c2ccc(OC)c(NC(=O)c3ccccc3)c2)CC1	Myeloid diff MLP inconclusive | Arr AP2 CP1 inactive | GST-FITC bead inactive
Cc1cnc(C(=O)OCC(=O)N2c3ccccc3CC2C)cn1 (centres undefined)	Arr AP2 block 55 | Arr AP2 CP1 inactive | GST-FITC bead inactive
CN(c1ccccc1)S(=O)(=O)c1cccc(NC(=O)CN2C(=O)NC3(CCCC3)C2=O)c1	none
c1ccn2cc(-c3ccc4c(c3)OCCO4)nc2c1	Arr AP2 block 58.2 | Arr AP2 CP1 inactive | GST-FITC bead inactive
CN(Cc1ccccc1)c1nc2nonc2nc1N1CCCC(CN2CCCC2=O)C1 (centres undefined)	none
O=S(=O)(Nc1cccc(-n2cnnn2)c1)c1ccc(Cl)cc1	none
N#CCCN(C(=O)Nc1ccc(Cl)cc1)c1ccccc1	none
Cc1ccc(NC(=O)COC(=O)CCC(=O)c2cccs2)cc1	none
COc1ccc(-c2csc(C(NC(C)=O)c3cccc(F)c3)n2)cc1 (centres undefined)	none (no result: Arr AP2 block, ATG4B inh)
Cc1cccc(NC(=O)CN2CCN(C(=O)c3ccc(-c4nc5ccccc5s4)o3)CC2)c1C	Arr AP2 block 59 | Arr AP2 CP1 inactive | GST-FITC bead inactive
COc1ccccc1OCCCCCc1c(C)n[nH]c1C	none
Cc1c(O)nc(SCC(=O)Nc2cccc(C(F)(F)F)c2)n(-c2ccccc2)c1=O	none
CC(C)Cc1ccc(C(C)C(=O)Nc2ncccn2)cc1 (centres undefined)	none
CCOc1ccc(/C=N/NC(=O)C(=O)NCc2ccco2)cc1	Arr AP2 block 102 | Arr AP2 CP1 inactive | GST-FITC bead inactive
CCOC(=O)C1=C(COC(=O)C(C)(C)Oc2ccc(Cl)cc2)NC(=O)NC1C (centres undefined)	none | Arr AP2 CP1 inactive | GST-FITC bead inactive
CCC(C(=O)Nc1ccc2c(c1)OCCO2)n1c(=O)[nH]c2ccccc2c1=O (centres undefined)	Myeloid diff MLP inconclusive | Arr AP2 CP1 inactive | GST-FITC bead inactive
CCN(CC(=O)Nc1ccccc1C(F)(F)F)C(=O)C1CSC2(C)CCC(=O)N12 (centres undefined)	none
C/C(=N\NC(=O)c1cc(-c2ccncc2)nc2ccccc12)c1ccc(N2CCOCC2)cc1	Arr AP2 block 111 | Arr AP2 CP1 inactive | GST-FITC bead inactive
CCOc1ccc(OCc2ccc(C(=O)N/N=C(\C)c3ccccn3)cc2)cc1	Myeloid diff MLP inconclusive
CCCc1cc(=O)oc2cc(C)cc(OCC(=O)NCCCn3ccnc3)c12	none
CCOC(=O)C1(Cc2cccc(Cl)c2)CCCN(C(=O)CN2C(=O)CSC2=O)C1 (centres undefined)	Arr AP2 block 62 | Arr AP2 CP1 inactive | GST-FITC bead inactive
CCc1ccc(N2CC(C(=O)OCc3csc(CC(=O)Nc4ccccc4C)n3)CC2=O)cc1 (centres undefined)	Arr AP2 block 62 | Arr AP2 CP1 inactive | GST-FITC bead inactive
CC(C)(C)NC(=O)/C(=C/c1ccco1)c1ccccc1	Arr AP2 block 88 | Arr AP2 CP1 inactive | GST-FITC bead inactive
Cc1cc(NC(=O)c2cccs2)n(-c2nc3ccccc3[nH]2)n1	Arr AP2 block 76.5 | Arr AP2 CP1 inactive | GST-FITC bead inactive
COc1cc(CC(=O)OCC(=O)N2CCCCC2)cc(OC)c1OC	Arr AP2 block 57.8 | Arr AP2 CP1 inactive | GST-FITC bead inactive
CCOC(=O)CSC1=N/C(=C\c2cccnc2)C(=O)N1c1ccc(OC)cc1	Arr AP2 block 105 | Arr AP2 CP1 inactive | GST-FITC bead inactive
CC(=O)NCC1CCCN(c2nc3nonc3nc2N(C)Cc2ccccc2)C1 (centres undefined)	Arr AP2 block 59 | Arr AP2 CP1 inactive | GST-FITC bead inactive
CCCCc1ccc(NC(=O)CC(C)=O)cc1	Granule exo inh inconclusive | Arr AP2 CP1 inactive | GST-FITC bead inactive
COCc1cc(C)nc2sc(C(=O)OC(C)C)c(N)c12	none
C1CCN(c2nc(N3CCCCC3)nc(N3CCNCC3)n2)CC1	Arr AP2 block 101 | Arr AP2 CP1 inactive | GST-FITC bead inactive
Cn1c2ccccc2c2ccc3c(c21)C(=O)C=CC3=O	Arr AP2 block 70, Granule exo inh 106 | Arr AP2 CP1 55 | GST-FITC bead inactive
COc1cc(C(=O)Nc2cc3c(cc2N2CCCCC2)n(C)c(=O)n3C)cc(OC)c1OC	CendR NRP1 mod 28 | Arr AP2 CP1 inactive | GST-FITC bead inactive
Cc1cc(N2CCOCC2)n2nc(-c3cccc(F)c3)cc2n1	none
COc1ccc2c(c1)c1ccc3c(c1n2C)C(=O)C=CC3=O	Arr AP2 block 57, Myeloid diff MLP inconclusive | Arr AP2 CP1 inactive | GST-FITC bead inactive

Screening results (PubChem BioAssay)
